Calls of active or inactive are those of the source. No cut-off for these calls is given here.
Legend:
Felis catus [1] = experiment: Hypotensive activity in anesthetized normotensive cat at 0.00285 mmol/kg; assay type: functional, organism-based
Felis catus [2] = experiment: Antihypertensive activity in anesthetized normotensive cat assessed as mean reduction of systolic blood pressure at 0.00246 mmol/kg; assay type: functional, Artery
Felis catus [3] = experiment: Antihypertensive activity in anesthetized normotensive cat assessed as mean reduction of systolic blood pressure at 0.00246 mmol/kg relative to control; assay type: functional, Artery; set-up: scale not given: the % may be the effect or the level left
Summary of the method: (§1)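 Normotensive adult cats dosed at 0.00246 mmol/kg. Systolic and diastolic blood pressure recorded in mmHg and reported as mean ± SE. The value is the mean % change from the control group. Significance versus control was tested at p < 0.05.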

Felis catus [4] = experiment: Antihypertensive activity in anesthetized normotensive cat assessed as mean reduction of diastolic blood pressure at 0.00246 mmol/kg; assay type: functional, Artery
Felis catus [5] = experiment: Antihypertensive activity in anesthetized normotensive cat assessed as mean reduction of diastolic blood pressure at 0.00246 mmol/kg relative to control; assay type: functional, Artery; set-up: scale not given: the % may be the effect or the level left; summary of the method: as §1
Felis catus [6] = experiment: Hypotensive activity in anesthetized normotensive cat at 0.0031 mmol/kg; assay type: functional, organism-based
Felis catus [7] = experiment: Hypotensive activity in anesthetized normotensive cat at 0.0014 mmol/kg; assay type: functional, organism-based
Felis catus [8] = experiment: Hypotensive activity in anesthetized normotensive cat at 0.0012 mmol/kg; assay type: functional, organism-based

SMILES | Activity (Felis catus [1]) | Systolic blood pressure (Felis catus [2]) | Activity (Felis catus [3]) | Diastolic blood pressure (Felis catus [4]) | Activity (Felis catus [5]) | Activity (Felis catus [6]) | Activity (Felis catus [7]) | Activity (Felis catus [8])
COc1ccc(CC2/C(=N/CCO)CCN2C(=O)C(C)CS)cc1 (centres undefined) | Active | 106 mmHg | 20.83% | 113.7 mmHg | 9% | – | – | –
COc1ccc(CC2/C(=N/O)CCN2C(=O)C(C)CS)cc1 (centres undefined) | – | 121.9 mmHg | 9% | 109.7 mmHg | 12.22% | Active | – | –
COc1ccc(CC2C(=O)CCN2C(=O)C(C)CS)cc1 (centres undefined) | – | 104.9 mmHg | 21.67% | 115 mmHg | 8% | – | Active | –
CCOC(=O)C(C)/N=C1\CCN(C(=O)C(C)CS)C1Cc1ccc(OC)cc1 (centres undefined) | – | 93.3 mmHg | 30.37% | 84 mmHg | 32.8% | – | – | Active
C[C@H](CS)C(=O)N1CCC[C@H]1C(=O)O [CAPTOPRIL] | – | 105.9 mmHg | 20.91% | 97.6 mmHg | 21.89% | – | – | –

From ChEMBL document CHEMBL1151912, “ACE inhibitors hypothesis generation for selective design, synthesis and biological evaluation of 3-mercapto-2-methyl-propanoyl-pyrrolidine-3-imine derivatives as antihypertensive agents” (2009)
